Measurements: ChEMBL document CHEMBL4304784, “Discovery of new potent dual sigma receptor/GluN2b ligands with antioxidant property as neuroprotective agents” (Eur J Med Chem, 2019)
≈ marks a conversion by molar mass, not a printed value.

What was measured:
[1] = Selectivity ratio of Ki for sigma2 receptor in rat liver membranes to Ki for GluN1a/GluN2B (unknown origin) expressed in mouse L(tk-) cell membranes; assay type: cell-based
[2] = target: T1, Sigma intracellular receptor 2 (Rattus norvegicus, UniProt Q5U3Y7); experiment: Displacement of [3H]-di-o-tolylguanidine from sigma2 receptor in rat liver membranes in the presence of sigma1 receptor ligand (+)-pentazocine incubated for 120 mins by scintillation counting method; assay type: cell membranes
T1 sequence (Q5U3Y7 whole entry): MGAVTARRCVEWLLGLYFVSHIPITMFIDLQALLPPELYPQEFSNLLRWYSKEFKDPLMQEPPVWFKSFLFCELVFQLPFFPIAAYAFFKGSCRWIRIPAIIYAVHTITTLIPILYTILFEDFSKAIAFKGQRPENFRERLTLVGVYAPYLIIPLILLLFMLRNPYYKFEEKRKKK
Procedure, shortened: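 Rat liver membranes (about 100 µg protein) with 3 nM [3H]di-o-tolylguanidine in 50 mM TRIS pH 8.0 containing 500 nM (+)-pentazocine, at rt. Non-specific binding defined with 10 µM unlabeled DTG. Concentrations 10^-5 to 10^-10 M, in duplicate. 120 min, filtration, scintillation counting. Three independent experiments, mean ± SEM.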

[3] = Cytotoxicity against human Hep3B cells assessed as cell viability at 50 uM incubated for 48 hrs by MTT assay relative to control; assay type: cell-based, Hep 3B2; details: read-out: Activity
Procedure, shortened: (§1)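 Cells kept in DMEM Glutamax with 10% FBS and antibiotic/antimycotic at 37 °C, 5% CO2. Plated at 2x10^3 cells/well 24 h before dosing. Compounds taken from DMSO and diluted in medium, final DMSO ≤1.0%. Exposure 48 h, then MTT added for 4 h at 37 °C. Read as A595 minus A655. Triplicates, at least three independent experiments, mean ± SEM.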

[4] = Cytotoxicity against human SH-SY5Y cells assessed as cell viability at 10 uM incubated for 48 hrs by MTT assay (reference value: 100 +/- 12.00%); assay type: cell-based; details: read-out: Activity; procedure, shortened: as §1
[5] = Antioxidant activity assessed as ABTS radical scavenging activity incubated for 40 mins; assay type: functional
Procedure, shortened: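 Test compound at 0.05, 0.1, 0.2 and 0.4 mg/mL (200 µL) added to 1.8 mL ethanolic ABTS 7mM. Incubated 40 min at room temperature, absorbance read at 735 nm against ABTS solution. Percent inhibition computed from absorbances and used to derive IC50. Triplicate, mean ± SEM; ascorbic acid as reference.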

[6] = Cytotoxicity against human Hep3B cells assessed as cell viability at 10 uM incubated for 48 hrs by MTT assay relative to control; assay type: cell-based, Hep 3B2; details: read-out: Activity; procedure, shortened: as §1
[7] = Cytotoxicity against human HeLa cells assessed as cell viability at 25 uM incubated for 48 hrs by MTT assay relative to control; assay type: cell-based; details: read-out: Activity; procedure, shortened: as §1
[8] = Cytotoxicity against human SH-SY5Y cells assessed as decrease in cell viability incubated for 48 hrs by MTT assay; assay type: cell-based; details: read-out: LD50
Procedure, shortened: (§2)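 Cells kept in DMEM Glutamax with 10% FBS and antibiotic/antimycotic at 37 °C, 5% CO2. Seeded 24 h before dosing (SH-SY5Y at 2x10^3 cells/well). Compounds in DMSO serially diluted in medium, final DMSO 1.0%, exposure 48 h. MTT added for 4 h at 37 °C, read A595 minus A655. LD50 from linear regression of dose-log response curves; triplicates, three experiments, mean ± SEM.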

[9] = Cytotoxicity against human HeLa cells assessed as decrease in cell viability incubated for 48 hrs by MTT assay; assay type: cell-based; details: read-out: LD50; procedure, shortened: as §2
[10] = Selectivity ratio of Ki for sigma1 receptor in guinea pig brain membranes to Ki for sigma2 receptor in rat liver membranes; assay type: cell membranes
[11] = Cytotoxicity against human Hep3B cells assessed as cell viability at 25 uM incubated for 48 hrs by MTT assay relative to control; assay type: cell-based, Hep 3B2; details: read-out: Activity; procedure, shortened: as §1
SH-SY5Y = experiment: Neuroprotective activity against H2O2-induced toxicity in human SH-SY5Y cells assessed as cell viability at 25 uM pretreated for 48 hrs followed by H2O2 challenge and measured after 4 hrs by MTT assay (reference value: 18 +/- 2.64%); assay type: functional; details: read-out: Activity
[12] = Cytotoxicity against human HeLa cells assessed as cell viability at 50 uM incubated for 48 hrs by MTT assay relative to control; assay type: cell-based; details: read-out: Activity; procedure, shortened: as §1
[13] = target: Glutamate NMDA receptor; GRIN1/GRIN2B (Homo sapiens, UniProt Q05586+Q13224); experiment: Displacement of [3H]ifenprodil from GluN1a/GluN2B (unknown origin) expressed in mouse L(tk-) cell membranes after 120 mins by solid scintillation counting method
Sequence of Glutamate NMDA receptor; GRIN1/GRIN2B (Q13224 whole entry, other chains not shown): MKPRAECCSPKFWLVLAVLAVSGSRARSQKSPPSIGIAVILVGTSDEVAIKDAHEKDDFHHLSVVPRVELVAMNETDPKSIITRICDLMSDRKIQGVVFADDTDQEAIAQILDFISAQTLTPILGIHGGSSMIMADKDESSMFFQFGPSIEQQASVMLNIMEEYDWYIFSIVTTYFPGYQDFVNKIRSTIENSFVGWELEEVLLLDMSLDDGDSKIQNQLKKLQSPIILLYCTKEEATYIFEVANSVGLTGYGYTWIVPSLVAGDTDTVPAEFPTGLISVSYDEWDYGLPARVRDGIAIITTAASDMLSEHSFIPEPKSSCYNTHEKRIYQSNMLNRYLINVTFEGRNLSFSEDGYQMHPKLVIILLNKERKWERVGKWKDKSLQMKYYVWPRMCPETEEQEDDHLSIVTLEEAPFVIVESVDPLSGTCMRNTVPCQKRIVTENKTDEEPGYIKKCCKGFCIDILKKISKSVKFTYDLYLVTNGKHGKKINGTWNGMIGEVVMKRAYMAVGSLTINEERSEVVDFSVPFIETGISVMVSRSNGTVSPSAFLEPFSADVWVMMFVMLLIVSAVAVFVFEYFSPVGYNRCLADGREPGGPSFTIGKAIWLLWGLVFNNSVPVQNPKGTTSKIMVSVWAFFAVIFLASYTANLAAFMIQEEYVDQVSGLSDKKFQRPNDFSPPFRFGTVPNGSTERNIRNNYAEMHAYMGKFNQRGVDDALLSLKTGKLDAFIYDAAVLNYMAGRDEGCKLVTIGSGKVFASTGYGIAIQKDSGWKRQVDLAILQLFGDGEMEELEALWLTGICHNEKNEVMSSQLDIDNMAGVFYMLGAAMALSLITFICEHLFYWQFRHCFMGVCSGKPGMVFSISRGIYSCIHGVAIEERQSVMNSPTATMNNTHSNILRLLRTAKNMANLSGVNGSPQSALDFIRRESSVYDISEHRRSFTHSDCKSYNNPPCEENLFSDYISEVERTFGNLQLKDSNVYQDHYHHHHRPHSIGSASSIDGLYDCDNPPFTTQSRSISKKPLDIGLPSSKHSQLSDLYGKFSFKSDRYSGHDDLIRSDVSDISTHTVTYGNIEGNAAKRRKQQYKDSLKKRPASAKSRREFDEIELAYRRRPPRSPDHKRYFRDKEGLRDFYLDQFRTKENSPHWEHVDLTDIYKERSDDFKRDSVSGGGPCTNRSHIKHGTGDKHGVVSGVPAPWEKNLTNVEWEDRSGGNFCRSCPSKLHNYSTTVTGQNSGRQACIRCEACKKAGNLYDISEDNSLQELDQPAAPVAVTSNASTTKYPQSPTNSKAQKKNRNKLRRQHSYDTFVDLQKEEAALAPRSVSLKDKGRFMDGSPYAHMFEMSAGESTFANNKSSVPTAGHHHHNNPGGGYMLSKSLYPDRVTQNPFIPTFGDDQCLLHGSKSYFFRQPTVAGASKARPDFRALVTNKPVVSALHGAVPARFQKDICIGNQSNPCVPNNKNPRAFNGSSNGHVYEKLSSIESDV
Procedure, shortened: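 Membranes (about 20 μg protein) from mouse L(tk-) cells stably carrying GluN1a/GluN2B, induced with 4 μM dexamethasone and 4 μM ketamine for 24 h. Incubated with 5 nM [3H]ifenprodil in 5 mM TRIS/1 mM EDTA pH 7.5 at 37 °C, 120 min. Non-specific binding defined with 10 μM ifenprodil.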

[14] = Antioxidant activity assessed as H2O2 radical scavenging activity; assay type: functional
Procedure, shortened: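 Compounds at 0.05, 0.1, 0.2 and 0.4 mg/mL in phosphate buffer pH 7.4. 0.353 mL of 4 mM H2O2 in phosphate buffer added to 2.0 mL of each solution, absorbance read at 239 nm. Percent inhibition calculated from absorbances relative to control. Triplicate, mean ± SEM.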

[15] = target: Sigma non-opioid intracellular receptor 1 (Cavia porcellus, UniProt Q60492); experiment: Displacement of [3H]-(+)-pentazocine from sigma1 receptor in guinea pig brain cortex membranes incubated for 120 mins by solid scintillation counting method; assay type: cell membranes
Sequence of Sigma non-opioid intracellular receptor 1 (Q60492 whole entry): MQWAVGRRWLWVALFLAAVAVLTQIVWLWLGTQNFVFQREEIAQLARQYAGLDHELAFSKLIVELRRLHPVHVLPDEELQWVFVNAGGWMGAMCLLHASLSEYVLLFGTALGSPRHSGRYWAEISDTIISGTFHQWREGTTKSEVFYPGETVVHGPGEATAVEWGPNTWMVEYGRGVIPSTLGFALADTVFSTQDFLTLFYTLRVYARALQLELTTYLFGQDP
Procedure, shortened: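 Guinea pig brain cortex membranes (about 100 µg protein) with 2 nM [3H]-(+)-pentazocine in 50 mM TRIS pH 7.4 at 37 °C. Non-specific binding defined with 10 µM unlabeled (+)-pentazocine. Six concentrations, 10^-5 to 10^-10 M, in duplicate. 120 min with shaking, filtration, solid scintillator counting.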

[16] = Cytotoxicity against human HeLa cells assessed as cell viability at 10 uM incubated for 48 hrs by MTT assay relative to control; assay type: cell-based; details: read-out: Activity; procedure, shortened: as §1
[17] = Cytotoxicity against human SH-SY5Y cells assessed as cell viability at 100 uM incubated for 48 hrs by MTT assay (reference value: 100 +/- 12.00%); assay type: cell-based; details: read-out: Activity; procedure, shortened: as §1
[18] = Cytotoxicity against human Hep3B cells assessed as cell viability at 100 uM incubated for 48 hrs by MTT assay relative to control; assay type: cell-based, Hep 3B2; details: read-out: Activity; procedure, shortened: as §1
[19] = Cytotoxicity against human SH-SY5Y cells assessed as cell viability at 25 uM incubated for 48 hrs by MTT assay (reference value: 100 +/- 12.00%); assay type: cell-based; details: read-out: Activity; procedure, shortened: as §1
[20] = Cytotoxicity against human SH-SY5Y cells assessed as cell viability at 50 uM incubated for 48 hrs by MTT assay (reference value: 100 +/- 12.00%); assay type: cell-based; details: read-out: Activity; procedure, shortened: as §1
[21] = Cytotoxicity against human Hep3B cells assessed as decrease in cell viability incubated for 48 hrs by MTT assay; assay type: cell-based, Hep 3B2; details: read-out: LD50; procedure, shortened: as §2
[22] = Cytotoxicity against human HeLa cells assessed as cell viability at 100 uM incubated for 48 hrs by MTT assay relative to control; assay type: cell-based; details: read-out: Activity; procedure, shortened: as §1

Compound	Ratio Ki [1]	Ki [2]	viability at 48 h, 50 µM [3]	viability at 48 h, 10 µM [4]	IC50 [5]	viability at 48 h, 10 µM [6]	viability at 48 h, 25 µM [7]	CC50 at 48 h [8]	CC50 at 48 h [9]	Ratio Ki [10]	viability at 48 h, 25 µM [11]	viability at 25 µM (SH-SY5Y)	viability at 48 h, 50 µM [12]	Ki [13]	IC50 [14]	Ki [15]	viability at 48 h, 10 µM [16]	viability at 48 h, 100 µM [17]	viability at 48 h, 100 µM [18]	viability at 48 h, 25 µM [19]	also measured
Cc1ccc(CN(C)CCCCN2C(=O)CCc3ccccc32)c(C)c1	6.4	32 nM	52%	92%	26.24 µg/mL (≈ 74.9 µM)	77%	59%	231000 nM	76000 nM	1.9	81%	98%	57%	5 nM	29.16 µg/mL (≈ 83.2 µM)	60 nM	79%	78%	223%	79 to 95%	viability at 48 h, 50 µM [20]: 90%; CC50 at 48 h [21]: 60000 nM; viability at 48 h, 100 µM [22]: 47%
COc1cc2c(cc1OC)CN(CCCCn1nc(-c3ccccc3)oc1=O)CC2	32	864 nM	58%	97%	20.95 µg/mL (≈ 51.2 µM)	85%	82%	77000 nM	69000 nM	1.8	75%	88%	81%	27 nM	27.63 µg/mL (≈ 67.5 µM)	1600 nM	84%	95%	25%	80 to 94%	viability at 48 h, 50 µM [20]: 96%; CC50 at 48 h [21]: 70000 nM; viability at 48 h, 100 µM [22]: 39%
O=C1CCc2ccccc2N1CCCCN1CCN(c2ccccn2)CC1	0.9	73 nM	–	–	–	–	–	–	–	1.6	–	–	–	78 nM	–	120 nM	–	–	–	–	–
O=c1oc(-c2ccccc2)nn1CCCCN1CCc2ccc([N+](=O)[O-])cc2C1	0.9	383 nM	–	–	–	–	–	–	–	2.2	–	–	–	412 nM	–	829 nM	–	–	–	–	–
O=c1oc(-c2ccccc2)nn1CCCCN1CCC2(CC1)OCc1ccccc12	2	16 nM	42%	120%	17.96 µg/mL (≈ 44.3 µM)	87%	80%	53000 nM	55000 nM	1.2	90%	101%	60%	8.2 nM	21.19 µg/mL (≈ 52.3 µM)	19 nM	99%	1%	4%	96 to 104%	viability at 48 h, 50 µM [20]: 50%; CC50 at 48 h [21]: 51000 nM; viability at 48 h, 100 µM [22]: 5%
O=C1CCc2ccccc2N1CCCCN1CCC2(CC1)OCc1ccccc12	6.8	34 nM	38%	116%	78.8 µg/mL (≈ 202 µM)	61%	78%	60000 nM	55000 nM	0.5	67%	97%	45%	5 nM	84.56 µg/mL (≈ 217 µM)	18 nM	92%	16%	10%	88 to 107%	viability at 48 h, 50 µM [20]: 40%; CC50 at 48 h [21]: 50000 nM; viability at 48 h, 100 µM [22]: 31%
O=c1oc(-c2ccccc2)nn1CCCCN1CCN(c2ccccn2)CC1	12.4	2800 nM	–	–	–	–	–	–	–	0.33	–	–	–	226 nM	–	944 nM	–	–	–	–	–
Cc1c(C)c2c(c(C)c1O)CCC(C)(C(=O)O)O2 (stereo unspecified) [TROLOX]	–	–	–	–	22.15 µg/mL (≈ 88.5 µM)	–	–	–	–	–	–	–	–	–	25.88 µg/mL (≈ 103 µM)	–	–	–	–	–	–
O=C1O[C@H]([C@@H](O)CO)C(O)=C1O [ASCORBIC ACID]	–	–	–	–	13.85 µg/mL (≈ 78.6 µM)	–	–	–	–	–	–	–	–	–	17.11 µg/mL (≈ 97.1 µM)	–	–	–	–	–	–
O=C1CCc2ccccc2N1CCCCN1CCc2ccc([N+](=O)[O-])cc2C1	1.4	80 nM	–	–	–	–	–	–	–	2.2	–	–	–	58 nM	–	179 nM	–	–	–	–	–
O=c1oc(-c2ccccc2)nn1CCCCN1CCN(c2ccc(F)cc2)CC1	10	686 nM	–	–	–	–	–	–	–	0.57	–	–	–	68 nM	–	383 nM	–	–	–	–	–
